High-throughput results (PubChem)
MC4R ag barr = activates human MC4R beta-arrestin recruitment. U2OS MC4R beta-arrestin complementation, luminescence; percent of melanotan II response, DMSO zero. AID 540308. P32245. activation, % at 8.9 µM. 360,000 tested, 0.98% active;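 active means activation above a per-plate cutoff, the mean activation of sample wells on that plate plus 3 SD, cut at about 8% in these data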
T cell HTS = T cell immune modulation candidate. 2C CD8+ T cell-vesicle binding, flow cytometry; active compounds read low. 330,000 tested, 0.068% active. response (vesicle binding), % at 7 µM;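 active means response, share of CD8 T cells binding vesicles, and their 90th percentile fluorescence all below set limits, cut at about 80% in these data, passing the limit was not always enough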;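 further: values below 100% mean blocked vesicle binding to the CD8+ T cells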
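incubation = binding step 1.5 h, 37 °C, antibody labelling 20 min, ice | test system = 2C mouse CD8+ T cells | read-out basis = percent CD8+ FL2 mean versus row control | controls = Peptide-free naked vesicles (low) and QL9 vesicles with 0.7% DMSO vehicle (high) | detection = flow cytometry of vesicle-bound cells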
PGE2 EP2 inh = blocks the human prostaglandin E2 receptor EP2; inhibition, % at 25 µM; 260,000 tested, 0.52% active; C6 glioma cells expressing human EP2, cAMP TR-FRET; cells stimulated with saturating PGE2; P43116; AID 1422;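 active means percent inhibition above 40 after rounding to a whole number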;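 further: rat C6 glioma host cells with rolipram phosphodiesterase inhibitor present; the protocol text gives 20 µM as final concentration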
Target sequence (P43116 whole entry, looked up): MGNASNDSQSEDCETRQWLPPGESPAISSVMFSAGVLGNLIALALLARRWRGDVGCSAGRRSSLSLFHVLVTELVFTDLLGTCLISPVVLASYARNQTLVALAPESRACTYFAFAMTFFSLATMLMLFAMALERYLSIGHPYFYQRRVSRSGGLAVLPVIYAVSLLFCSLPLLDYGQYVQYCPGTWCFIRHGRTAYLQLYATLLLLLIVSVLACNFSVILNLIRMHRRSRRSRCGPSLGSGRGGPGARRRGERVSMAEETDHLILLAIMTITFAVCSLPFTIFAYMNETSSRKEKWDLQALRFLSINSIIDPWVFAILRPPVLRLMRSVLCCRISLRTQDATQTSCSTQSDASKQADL
Exocytosis inh = lytic granule exocytosis inhibition | TALL-104 LAMP-1 surface exposure, flow cytometry; cells stimulated with thapsigargin and PMA | inhibition, % at 10 µM | 360,000 tested, 0.66% active | AID 651702;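 active means inhibition above about 55%, limit read from the data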
MC4R antagonist = human MC4R antagonism in cAMP assay; inhibition, % at 6.5 µM; 360,000 tested, 0.48% active; MC4R-expressing cells, MTII-stimulated cAMP, LANCE TR-FRET;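 active means inhibition above its plate's cutoff, the mean of tested wells on that plate plus 3 SD, cut at about 29% in these data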;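 further: 0% = Melanotan II alone and 100% = Melanotan II plus saturating MCL0020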
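material = U2OS cells stably expressing human melanocortin 4 receptor (MC4R) | also added = Melanotan II challenge | dosing = single nominal compound dose of 6.5 µM | detection = TR-FRET with Eu-cAMP and labeled anti-cAMP, 671 nm | replication = singlicate | timing = compound 30 min, challenge 1 h, detection 1 h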
EP2 mod = modulators of human EP2 prostaglandin E2 receptor; P43116; EP2-expressing cells, cAMP HTRF FRET, PGE2 co-stimulation; induction, % at 25 µM; 260,000 tested, 0.83% active; AID 940;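 active means compounds whose cAMP rise, as percent of the full-agonist control response, exceeds 60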;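 further: rat C6 glioma line stably carrying human EP2 under a CMV promoter; the protocol text gives 20 µM as final concentration; 100% = response of wells given 1 µM PGE2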
Active calls of the source: *; i = inactive; · = no result given. Most compounds without a hit are left out; they make up all but 2.6% or so of the library.

SMILES	MC4R ag barr	T cell HTS	PGE2 EP2 inh	Exocytosis inh	MC4R antagonist	EP2 mod
CC(C)(O[C@@H]1O[C@H](CO)[C@@H](O)[C@H](O)[C@H]1O)[C@H]1Cc2cc3ccc(=O)oc3cc2O1	-1	685	19	-5	4	0
O=C(/C=C/c1ccccc1)NC(=S)Nc1ccc(N2CCOCC2)cc1	14*	414	9	-1	6	-9
CC1CCCC/C1=N\Nc1ccc(S(N)(=O)=O)cc1[N+](=O)[O-] (configuration not stated)	-2	303	5	-3	-4	46
Cc1ccccc1OCC(=O)Nc1cccc(Cl)c1C	8.6*	394	·	-13	4	·
O=C(c1ccccc1)c1nn(-c2ccccc2)c(=O)cc1C(F)(F)F	4	316	16	-2	2	39
O=C(N1CCOCC1)N1CCc2ccccc21	0	184	·	0	5	·
CCN(CC)c1ccc(/C=c2/sc3nnc(-c4ccccc4C)n3c2=O)cc1	0	365	48*	1	5	12
CSc1ncnc2c1ncn2CC(=O)[C@@H]1CC[C@@H]2[C@H]3CCC4=CC(=O)CC[C@@]4(C)[C@@H]3CC[C@]21C	·	·	64*	·	·	14
Cc1cc(NC(=O)c2ccccc2F)n(-c2nc3ccccc3[nH]2)n1	2	431	3	-3	-4	34
Cc1c(C(=O)OCC(=O)NCc2ccco2)oc2ccccc12	-1	65*	·	1	8	·
COc1ccc(-c2nc(C#N)c(N3CCc4ccccc4C3)o2)cc1OC	12*	242	5	-6	2	21
CCOC(=O)c1cc(C)sc1NC(=O)c1ccccc1Cl	·	·	9	·	·	71*
CCOP(=O)(OCC)c1nc(/C=C/c2ccccc2)oc1NCc1ccc(OC)cc1	0	358	11	-1	12	31
CCOc1cc(/C=C2/C(=N)N3C=CSC3=NC2=O)ccc1OCCCOc1ccccc1C	9.4*	306	11	2	3	-8
CSc1nc(=S)c2[nH]c(=S)[nH]c2[nH]1	-3	207	45*	-5	15	24
Cc1ccc(/C(C#N)=C\c2ccc(N3CCOCC3)o2)cc1	4	537	20	78*	20	-24
CCN1CCc2c(sc(NC(=S)NC(=O)c3ccc(Cl)cc3)c2C(N)=O)C1	2	570	41*	-8	22	-59
CCOC(=O)c1c(SCCN2CCCC2)n(-c2ccccc2)c(=S)n(-c2ccccc2)c1=O	-1	·	·	73*	22	·
OC(CN1CCC(O)(c2ccc(Cl)c(C(F)(F)F)c2)CC1)c1ccccc1 (configuration not stated)	·	·	14	·	·	-80
COC(=O)Nc1nc2c(C)cccc2s1	-2	192	10	-1	3	2
O=C(Nc1cccc(NC(=O)c2cccs2)c1)c1ccc([N+](=O)[O-])o1	-2	131	23	25	14	-43
CC(C)N1CCN(Cc2ccc(Sc3nncn3C)o2)CC1CCO (configuration not stated)	1	369	7	-4	1	66*
CC1(C)Cc2cccc(OCC(=O)OCC(=O)c3ccccc3)c2O1	1	i	·	2	0	·
CCOc1ccc2[nH]c(C(=O)N3CCCC(O)(c4ccccc4OC)C3)cc2c1 (configuration not stated)	·	·	19	·	·	-106
C[C@H](CO)N1C[C@H](C)[C@@H](CN(C)S(=O)(=O)c2cccs2)Oc2c(NC(=O)NC3CCCCC3)cccc2C1=O	0	364	·	-3	15	·
SMILES	MC4R ag barr	T cell HTS	PGE2 EP2 inh	Exocytosis inh	MC4R antagonist	EP2 mod
N#Cc1nc(-c2ccc(Cl)cc2)oc1NCc1cccc2c1OCO2	8.5*	i	10	-4	2	-60
CS(=O)(=O)c1cnc(-c2ccccc2)nc1Sc1ccc(F)cc1	5	250	·	-8	16	·
COc1ccc(C(=O)NN=C2CCCC2)cc1	-1	236	·	-4	2	·
COc1ccc([N+](=O)[O-])cc1NC(=O)C1CCCN1S(=O)(=O)c1cccs1 (configuration not stated)	-2	191	·	3	14	·
CCCCCCCCSC1=CC(=O)C(OC)=C(OC)C1=O	-1	·	·	114*	-5	·
O=C(NCC(c1ccco1)N1CCc2ccccc21)C(=O)Nc1ccccc1F (configuration not stated)	-2	513	·	-5	1	·
Cc1ccc(-n2c(-c3ccc(Br)cc3)c[n+]3c2CCc2ccc4cccnc4c2-3)cc1	5	278	11	72*	-3	-23
O=C(CCC(=O)NNC(=O)COc1ccc(Br)cc1Br)NCc1ccccc1	2	325	14	0	-3	-19
COCC(C)NC(=O)C1c2ccccc2Oc2ccccc21 (configuration not stated)	-1	489	·	-8	8	·
CN(C)CCC[C@@H]1c2ccccc2Oc2ccc(C(F)(F)F)cc21	·	·	58*	·	·	-32
O=S1(=O)N[C@H]2CC[C@H]3NS(=O)(=O)N[C@H]4CC[C@@H](N1)N4S(=O)(=O)N23	·	·	45*	·	·	27
O=C(COC(=O)/C=C/c1ccccc1[N+](=O)[O-])Nc1ccc(OCc2ccccc2)cc1	9.2*	274	7	-3	-5	28
Cc1ccccc1NCC(=O)N/N=C\c1ccc2c(c1)OCO2	1	483	5	-3	-1	-65
CCCc1cc(=O)[nH]c2nnc(SCC(=O)Nc3nnc(CC)s3)n12	1	·	·	-3	3	·
O=C(O)CSc1nnc2c3ccccc3c3ccccc3c2n1	·	·	31	·	·	-18
CC(C)(C)c1ccc(S(=O)(=O)NCCN2CCOCC2)cc1	-1	·	10	12	4	9
O=C(O)c1ccccc1C(=O)N1CCc2c([nH]c3ccccc23)C1C(F)(F)F (configuration not stated)	-1	492	8	3	-5	-5
Cc1ccc(SCCNC(=O)c2ccccc2)cc1	-1	220	5	4	-4	-72
CC(C)(C)c1cc(NC(=O)Nc2ccccc2OC(F)(F)F)no1	8.7*	446	·	-8	15	·
COc1cc(/C=N/NC(=O)c2ccc(COc3ccccc3Cl)o2)cc(Br)c1O	4	130	75*	2	1	-68
COc1ccc([C@@H]2CC(=O)c3c(O)cc(O[C@@H]4O[C@H](CO[C@H]5O[C@@H](C)[C@H](O)[C@@H](O)[C@H]5O)[C@@H](O)[C@H](O)[C@H]4O)cc3O2)cc1O	·	·	12	·	·	12
COc1ccc(N2C(=O)CC(Sc3nccc(C)n3)C2=O)c(OC)c1 (configuration not stated)	-1	·	·	6	15	·
O=C(N/N=C/c1ccccn1)c1sc2ccccc2c1Cl	-3	977	11	60*	2	-19
CCC1=C2CC[C@H]3C(=O)N(c4ccccc4)C(=O)[C@H]3[C@H]2[C@@]2(C)C(=NCc3ccccc3)OC(=O)N2C1=O	0	141	16	16	11	1
